*1 amine or outer side, *2 acyl side, *3 side chain or, on linkers, in order; H or OH if unused. Where a SMILES comes first, the peptide text is derived from it. Bridges are numbered along the chain shown (N, C = ends). X2 = N[C@H](C(=O)[*:1])C1(S[*:2])CCCCC1
How the values were obtained:
Integrin alpha-5/beta-1 = Integrin alpha-5/beta-1 (Homo sapiens, UniProt P05556+P08648); experiment: Binding affinity against integrin alpha5-beta1 in enzyme linked immunosorbent assay (ELISA)
[1] = biological target: Integrin alpha-IIb/beta-3 (Homo sapiens, UniProt P05106+P08514); experiment: Binding affinity against integrin alpha 2b-beta 3 in enzyme linked immunosorbent assay (ELISA)
Sequence of Integrin alpha-IIb/beta-3 (P05106 27-788 limits assumed): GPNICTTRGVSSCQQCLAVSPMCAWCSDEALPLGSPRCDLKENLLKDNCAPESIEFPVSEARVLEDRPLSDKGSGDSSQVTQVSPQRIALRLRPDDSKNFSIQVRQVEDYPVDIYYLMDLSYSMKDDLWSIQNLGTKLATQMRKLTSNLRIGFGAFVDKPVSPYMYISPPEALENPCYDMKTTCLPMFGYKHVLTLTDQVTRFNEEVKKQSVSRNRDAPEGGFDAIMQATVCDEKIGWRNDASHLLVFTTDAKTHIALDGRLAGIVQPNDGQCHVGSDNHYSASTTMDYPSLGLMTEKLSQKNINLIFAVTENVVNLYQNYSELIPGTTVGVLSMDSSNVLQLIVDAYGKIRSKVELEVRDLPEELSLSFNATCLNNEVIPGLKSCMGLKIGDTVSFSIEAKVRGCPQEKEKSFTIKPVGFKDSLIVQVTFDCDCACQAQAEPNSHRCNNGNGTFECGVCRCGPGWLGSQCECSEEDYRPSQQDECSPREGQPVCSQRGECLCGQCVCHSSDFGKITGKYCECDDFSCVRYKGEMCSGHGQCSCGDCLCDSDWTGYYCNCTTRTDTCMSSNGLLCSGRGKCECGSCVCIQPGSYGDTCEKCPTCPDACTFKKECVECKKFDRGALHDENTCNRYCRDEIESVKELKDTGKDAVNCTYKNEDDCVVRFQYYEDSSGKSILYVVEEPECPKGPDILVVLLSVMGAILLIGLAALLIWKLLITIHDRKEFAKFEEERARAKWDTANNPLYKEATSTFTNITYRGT
Sequence of Integrin alpha-IIb/beta-3 (P08514 32-887 limits assumed): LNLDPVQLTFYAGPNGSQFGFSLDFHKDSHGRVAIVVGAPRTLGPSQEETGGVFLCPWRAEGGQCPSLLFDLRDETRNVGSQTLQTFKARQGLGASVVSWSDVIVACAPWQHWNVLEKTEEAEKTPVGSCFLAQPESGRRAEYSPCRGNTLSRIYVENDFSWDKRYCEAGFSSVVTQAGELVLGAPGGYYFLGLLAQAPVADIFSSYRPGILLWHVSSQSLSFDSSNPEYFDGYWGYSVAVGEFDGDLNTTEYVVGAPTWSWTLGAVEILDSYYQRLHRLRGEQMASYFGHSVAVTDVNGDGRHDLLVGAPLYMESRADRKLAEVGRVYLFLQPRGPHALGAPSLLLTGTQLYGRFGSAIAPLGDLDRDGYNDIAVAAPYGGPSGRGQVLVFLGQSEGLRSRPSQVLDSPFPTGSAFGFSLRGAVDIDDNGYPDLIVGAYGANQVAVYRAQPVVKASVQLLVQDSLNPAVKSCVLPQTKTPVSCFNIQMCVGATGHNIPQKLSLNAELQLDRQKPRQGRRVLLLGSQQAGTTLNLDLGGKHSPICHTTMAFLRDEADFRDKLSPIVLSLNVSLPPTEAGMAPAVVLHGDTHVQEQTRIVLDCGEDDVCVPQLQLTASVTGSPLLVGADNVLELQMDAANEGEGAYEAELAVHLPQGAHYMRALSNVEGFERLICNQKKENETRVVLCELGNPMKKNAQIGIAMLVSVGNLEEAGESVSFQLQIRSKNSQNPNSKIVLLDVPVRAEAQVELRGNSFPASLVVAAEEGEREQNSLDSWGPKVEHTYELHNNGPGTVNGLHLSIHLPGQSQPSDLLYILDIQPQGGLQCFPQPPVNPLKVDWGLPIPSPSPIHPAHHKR
Sequence of Integrin alpha-IIb/beta-3 (P08514 891-1039 limits assumed): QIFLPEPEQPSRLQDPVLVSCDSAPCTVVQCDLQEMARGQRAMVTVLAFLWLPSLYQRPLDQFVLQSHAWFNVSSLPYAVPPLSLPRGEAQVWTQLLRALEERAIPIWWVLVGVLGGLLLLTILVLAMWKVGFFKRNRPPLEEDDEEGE
Outline: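 Purified human platelet αIIbβ3 (from outdated platelets, octyl glucoside extract) in TBS with 20 mM octyl glucoside, 2 mM MgCl2 and 2 mM CaCl2 binds to plate-coated human fibrinogen (10 µg/mL in TBS) with 10-fold serial peptide dilutions for 3 h at room temperature. Bound receptor is detected with rabbit anti-αIIbβ3, then HRP anti-rabbit IgG, with o-phenylenediamine/H2O2 at pH 5.0. IC50 is reported.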

Integrin alpha-V/beta-5 = Integrin alpha-V/beta-5 (Homo sapiens, UniProt P06756+P18084); experiment: Binding affinity against integrin alpha V-beta5 in enzyme linked immunosorbent assay (ELISA)
Outline: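 It is added to wells coated with human vitronectin in 0.1 M carbonate, pH 9.6, with 10-fold serial peptide dilutions for 3 h at room temperature. Detection uses rabbit anti-VnR, HRP anti-rabbit IgG and o-phenylenediamine/H2O2.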

Sequence of Integrin alpha-5/beta-1 (P05556 21-798 limits assumed): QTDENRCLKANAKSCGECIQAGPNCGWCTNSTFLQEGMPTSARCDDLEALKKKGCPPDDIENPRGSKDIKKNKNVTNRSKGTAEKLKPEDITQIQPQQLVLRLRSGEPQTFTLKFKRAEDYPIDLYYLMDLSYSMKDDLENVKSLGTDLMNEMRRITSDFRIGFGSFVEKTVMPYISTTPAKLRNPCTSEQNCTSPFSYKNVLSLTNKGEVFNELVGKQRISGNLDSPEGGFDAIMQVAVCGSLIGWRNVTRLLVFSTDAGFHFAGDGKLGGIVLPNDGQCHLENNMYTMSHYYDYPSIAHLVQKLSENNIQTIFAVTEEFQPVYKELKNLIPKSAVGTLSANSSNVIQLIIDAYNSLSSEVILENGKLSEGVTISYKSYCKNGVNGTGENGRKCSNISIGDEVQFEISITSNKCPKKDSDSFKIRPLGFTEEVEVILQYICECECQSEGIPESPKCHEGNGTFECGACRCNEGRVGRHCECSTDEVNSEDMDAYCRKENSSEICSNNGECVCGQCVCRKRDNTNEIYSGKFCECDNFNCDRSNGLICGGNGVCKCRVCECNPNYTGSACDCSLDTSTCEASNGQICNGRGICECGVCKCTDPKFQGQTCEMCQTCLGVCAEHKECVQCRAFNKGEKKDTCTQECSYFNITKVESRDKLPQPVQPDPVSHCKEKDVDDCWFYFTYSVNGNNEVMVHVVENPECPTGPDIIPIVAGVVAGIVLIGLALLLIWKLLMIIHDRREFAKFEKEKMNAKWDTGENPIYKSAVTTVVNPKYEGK
Sequence of Integrin alpha-5/beta-1 (P08648 42-894 limits assumed): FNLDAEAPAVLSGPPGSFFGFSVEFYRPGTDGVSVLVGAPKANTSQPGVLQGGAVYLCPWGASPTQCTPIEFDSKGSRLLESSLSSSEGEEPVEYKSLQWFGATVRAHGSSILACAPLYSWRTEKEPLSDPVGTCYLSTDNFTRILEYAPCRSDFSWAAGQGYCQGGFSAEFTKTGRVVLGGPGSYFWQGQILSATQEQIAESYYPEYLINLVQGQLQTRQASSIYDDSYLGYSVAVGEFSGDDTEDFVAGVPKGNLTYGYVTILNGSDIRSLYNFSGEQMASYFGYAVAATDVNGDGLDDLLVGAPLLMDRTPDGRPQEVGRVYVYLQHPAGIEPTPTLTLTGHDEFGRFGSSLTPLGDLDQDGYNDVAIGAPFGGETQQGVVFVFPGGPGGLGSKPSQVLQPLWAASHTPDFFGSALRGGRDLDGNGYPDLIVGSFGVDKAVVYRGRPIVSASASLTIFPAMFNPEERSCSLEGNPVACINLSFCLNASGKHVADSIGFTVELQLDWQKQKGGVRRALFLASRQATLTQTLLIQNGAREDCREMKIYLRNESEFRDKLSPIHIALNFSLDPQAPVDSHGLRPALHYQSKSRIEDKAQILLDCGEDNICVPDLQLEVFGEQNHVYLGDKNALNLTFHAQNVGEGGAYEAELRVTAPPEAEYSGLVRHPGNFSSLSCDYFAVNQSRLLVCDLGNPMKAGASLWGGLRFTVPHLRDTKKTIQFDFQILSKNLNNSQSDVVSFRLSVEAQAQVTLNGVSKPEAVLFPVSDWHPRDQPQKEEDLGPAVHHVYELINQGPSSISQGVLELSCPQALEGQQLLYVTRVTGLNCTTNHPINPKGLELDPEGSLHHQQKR
Sequence of Integrin alpha-5/beta-1 (P08648 895-1049 limits assumed): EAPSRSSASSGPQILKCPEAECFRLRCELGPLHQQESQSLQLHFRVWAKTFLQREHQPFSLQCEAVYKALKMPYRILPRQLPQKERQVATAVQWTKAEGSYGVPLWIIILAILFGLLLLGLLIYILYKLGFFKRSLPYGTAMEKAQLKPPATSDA

Row | IC50 (Integrin alpha-5/beta-1) [µM] | IC50 [1] [µM] | IC50 (Integrin alpha-V/beta-5) [µM] | Structure (SMILES)
1 | 6.2 | 6.2 | – | COc1ccc(C[C@@H]2NC(=O)[C@H](CC(=O)O)NC(=O)CNC(=O)[C@H](CCCN=C(N)N)NC(=O)[C@H](Cc3c[nH]cn3)NC(=O)[C@H](CCCN=C(N)N)NC(=O)[C@@H](N)CCC/N=C(/N)NC(=O)[C@@H](N)C3(CCCCC3)SSC[C@@H](C(=O)N[C@@H](CCCN=C(N)N)C(=O)O)NC(=O)[C@H](CCCN=C(N)N)NC2=O)cc1 [R(Pmc)-G-H-R-G-D-(Y-OMe)-R-C-R] (H-RRHRGDY(Me)RCR-OH; linker 1-9 via X2)
2 | – | 4.7 | 4.7 | COc1ccc(C[C@@H]2NC(=O)[C@H](CC(=O)O)NC(=O)CNC(=O)[C@H](CCCN=C(N)N)NC(=O)[C@H](Cc3c[nH]cn3)NC(=O)[C@H](CC(N)=O)NC(=O)[C@@H](N)CCC/N=C(/N)NC(=O)[C@@H](N)C3(CCCCC3)SSC[C@@H](C(=O)N[C@@H](CCCN=C(N)N)C(=O)O)NC(=O)[C@H](CCCN=C(N)N)NC2=O)cc1 [R(Pmc)-N-H-R-G-D-(Y-OMe)-R-C-R] (H-RNHRGDY(Me)RCR-OH; linker 1-9 via X2)

— BindingDB's records for doi:10.1021/jm00027a001 (Telios Pharmaceuticals, 1994)
